Tests used:
[1] = test system: MCF7; assay: Antiproliferative activity against human MCF7 cells after 72 hrs by methylene blue staining; format: functional, cell-based; conditions: MCF7, 72 h
Outline: (§1)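 Human cancer cell lines exposed to compound for 72 h. Cells then fixed and total protein quantified by methylene blue staining. IC50 taken as concentration giving 50% growth inhibition.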

[2] = Antiproliferative activity against human PC3M cells after 72 hrs by methylene blue staining; format: functional, cell-based; conditions: PC-3M; outline: as §1
[3] = test system: HCT-116; assay: Antiproliferative activity against human HCT116 cells after 72 hrs by methylene blue staining; format: functional, cell-based; conditions: HCT-116, 72 h; outline: as §1
[4] = Induction of pig brain alpha-beta-tubulin polymerization; design: species or system Sus scrofa
Outline: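 Porcine brain tubulin at 10 µM. Polymerization followed by turbidity at 340 nm until a stable A340 plateau (equilibrium between soluble and polymerized tubulin). EC50 is the concentration inducing 50% of the maximum achievable polymerization. The maximum is the plateau beyond which higher compound concentration gives no further A340 increase.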

Structure (SMILES)	IC50 [1]	IC50 [2]	IC50 [3]	EC50 [4]
C/C(=C\c1csc(C)n1)[C@@H]1C[C@@H]2O[C@@H]2CCC[C@H](C)[C@H](O)[C@@H](C)C(=O)C(C)(C)/C=C/C(=O)O1 [3-DEOXY-2,3-DIDEHYDRO-EPO A]	0.0087 µM	0.0248 µM	0.0162 µM	4.8 µM
C/C(=C\c1csc(C)n1)[C@@H]1C[C@@H]2O[C@@H]2CCC[C@H](C)[C@H](O)[C@@H](C)C(=O)C(C)(C)CCC(=O)O1 [3-DEOXY-EPO A]	0.0584 µM	0.079 µM	0.0844 µM	5.6 µM
C/C(=C\c1csc(C)n1)[C@@H]1C[C@@H]2O[C@@H]2CCC[C@H](C)[C@H](O)[C@@H](C)C(=O)C(C)(C)[C@@H](O)CC(=O)O1 [EPOTHILONE A]	0.0029 µM	0.0064 µM	0.0028 µM	4.6 µM

— ChEMBL document CHEMBL1143168, “Conformational preferences of natural and C3-modified epothilones in aqueous solution” (J Med Chem, 2008)
